Bioassay records from PubChem.
Compounds with a hit are over-represented: about 2.3% of the library has one in this group of screens.
TRPC4 act: TRPC4 (mouse) channel activation; B-score at 10 µM; 0.49% of 310,000 active; AID 2237; Q9QUQ5; HEK293 TRPC4beta/mu-opioid, Fluo4 calcium fluorescence; active compounds read high;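 active = B-score above 5 SD of library B-scores, and initial fluorescence ratio not above library mean plus 5 SD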;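 note: positive B-score marks a calcium rise read as TRPC4 activation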
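Assay system – TRPC4beta and mu-opioid receptor HEK293 stable cells · Measured by – Fluo4 fluorescence, kinetic · Schedule – dye loading 45 min room temperature, 110 s kinetic read · Read-out – B-scored integrated calcium fluorescence ratio · Controls – buffer and maximal DAMGO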
TRPC6 act: activates the mouse TRPC6 cation channel. Q61143. HEK293-TRPC6 membrane potential dye fluorescence; active compounds read high. B-score at 10 µM. 0.13% of 310,000 active;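 active = B-score of the integrated fluorescence ratio above library mean plus 3 SD, and starting fluorescence ratio within library mean plus 5 SD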;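 note: higher score means more depolarization so channel activation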
Target sequence (Q61143 whole entry, looked up): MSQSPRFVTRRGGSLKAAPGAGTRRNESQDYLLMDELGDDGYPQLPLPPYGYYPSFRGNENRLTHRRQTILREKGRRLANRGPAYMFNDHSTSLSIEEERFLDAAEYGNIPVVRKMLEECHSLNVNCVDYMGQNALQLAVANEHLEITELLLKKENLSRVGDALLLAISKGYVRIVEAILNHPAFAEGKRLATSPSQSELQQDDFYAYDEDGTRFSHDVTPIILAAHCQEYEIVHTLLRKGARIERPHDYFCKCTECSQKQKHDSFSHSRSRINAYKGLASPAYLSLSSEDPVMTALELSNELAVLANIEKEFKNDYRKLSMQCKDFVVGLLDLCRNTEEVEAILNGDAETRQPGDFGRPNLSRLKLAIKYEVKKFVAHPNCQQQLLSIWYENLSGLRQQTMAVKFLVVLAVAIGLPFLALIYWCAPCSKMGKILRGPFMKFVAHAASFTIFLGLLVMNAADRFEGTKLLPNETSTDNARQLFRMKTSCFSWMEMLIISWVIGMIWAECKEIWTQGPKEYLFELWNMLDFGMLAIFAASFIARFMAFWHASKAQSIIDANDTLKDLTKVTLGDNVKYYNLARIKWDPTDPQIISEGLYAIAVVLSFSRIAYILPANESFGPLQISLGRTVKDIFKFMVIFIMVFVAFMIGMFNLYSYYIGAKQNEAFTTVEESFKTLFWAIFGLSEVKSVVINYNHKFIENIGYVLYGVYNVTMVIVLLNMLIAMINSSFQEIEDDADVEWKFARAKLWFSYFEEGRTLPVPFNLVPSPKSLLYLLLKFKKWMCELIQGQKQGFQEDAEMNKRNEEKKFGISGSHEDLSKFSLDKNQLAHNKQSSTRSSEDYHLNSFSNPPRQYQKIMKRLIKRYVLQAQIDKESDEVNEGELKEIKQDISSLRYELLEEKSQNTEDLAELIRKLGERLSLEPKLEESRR
TRPC4 potent: allosteric potentiators of mouse TRPC4 channel; B-score at 10 µM; 0.42% of 310,000 active; Q9QUQ5; HEK293 TRPC4beta/mu-opioid, DAMGO EC20, Fluo-4 Ca2+ flux; active compounds read high;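 active = B-score of calcium response area above 5 SD of library B-scores, with initial fluorescence ratio within 5 SD of library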
TRPC6 inhibitor: blocks the mouse TRPC6 cation channel; Q61143; HEK293-TRPC6, membrane potential dye, ACh-evoked depolarization; active compounds read low; B-score at 10 µM; 1.1% of 310,000 active;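 active = B-score under library mean minus 3 SD, initial fluorescence not abnormally high, positive integrated signal ratio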;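 note: B-score derived from integrated fluorescence ratio over the kinetic read; more negative B-score means stronger inhibition of depolarization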
TRPC4 block: inhibitors of mouse TRPC4 channel; HEK293 TRPC4beta/mu-opioid, DAMGO-evoked Fluo4 calcium flux; active compounds read low; B-score at 10 µM; 0.39% of 300,000 active; AID 2247;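 active = B-score over 3 SD under the library average, no early fluorescence shift, positive overall ratio signal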
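Material: HEK293 cells with stable TRPC4beta plus mu-opioid receptor expression; probe or stimulus: DAMGO in two steps, submaximal then maximal; technique: Fluo4 calcium fluorescence by kinetic imaging, 5 s 1 Hz baseline; measure: integrated fluorescence ratio relative to baseline, converted to per-well B score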
A number is an active result; n = inactive; x = not tested or not shown.

SMILES	TRPC4 act	TRPC6 act	TRPC4 potent	TRPC6 inhibitor	TRPC4 block
CCOC(=O)CN1N=C(/C=C/c2ccc(C(C)C)cc2)CCC1=O	n	n	11	n	n
CCOC(=O)c1cnc2c(C)cccc2c1NCCc1ccc(OC)c(OC)c1	n	n	n	n	-6
COc1ccc(CN(C)C(=O)c2ccc(NC(=O)CC3SC(N4CCCC4)=NC3=O)cc2)c(OC)c1 (centres undefined)	n	n	41	n	-6
CN1C2C=C(N(CCc3c[nH]c4ccccc34)C(=O)c3ccc(Cl)cc3)CC1CC2 (centres undefined)	88	n	n	n	-6
CCOC(=O)c1c(C)[nH]c(C)c1S(=O)(=O)NCCc1ccco1	n	n	n	n	n
Cc1ccc(C(=O)N2CCC3(CC2)NCCc2[nH]cnc23)cc1C	n	n	n	n	n
CC1=NN(c2ccccc2)C(=O)/C1=C/c1ccc(Cl)cc1	n	n	10	n	n
Cc1ccc(-n2cc(CNC(C)c3cnn(C)c3)c(-c3ccc(F)cc3)n2)cc1 (centres undefined)	233	n	n	n	n
NS(=O)(=O)Oc1ccccc1	n	n	n	n	x
Cc1cc(O)cc(O)c1C(=O)Cc1ccccc1	n	n	n	n	n
O=C1COc2ccc(N3C(=O)C=CC3=O)cc2N1	n	n	n	n	-7
O=C(c1ccco1)N1CCN(C/C=C/c2ccccc2)CC1	n	n	n	n	-5
Cc1cc(C(=O)COc2cccnc2[N+](=O)[O-])c(C)n1Cc1cccs1	n	n	n	n	n
C=C(C)CN(CC)c1nc(N)c2c(N)nc3c(c2c1C#N)CC(=O)N3C12CC3CC(CC(C3)C1)C2	n	n	n	n	n
COc1ccc(CC(O)CC2c3c(cc4c(c3OC)OCO4)CCN2C)cc1 (centres undefined)	58	n	n	n	-6
CC(C)(C)OC(=O)N[C@@H](Cc1ccccc1)C(=O)NCC1CCC(C(=O)O)CC1 (some centres undefined)	n	n	n	n	n
CC1CCC2C(=O)N(c3ccccc3OC(=O)c3ccccc3F)C(=O)C2C1 (centres undefined)	n	n	n	n	n
O=C(NCCCN1CCN(c2ccccc2)CC1)Nc1ccccc1C(F)(F)F	n	n	n	n	-6
C/C(=N/NC(=O)c1ccc(Br)o1)c1cccc(NC(=O)c2ccc(C)o2)c1	n	n	n	n	n
N=c1c(C(=O)NCC2CCCO2)cc2c(=O)n3ccccc3nc2n1Cc1ccc(Cl)cc1 (centres undefined)	n	n	29	n	n
COc1ccc(C(CNC(=O)CCOc2ccccc2)N(C)C)cc1 (centres undefined)	154	n	n	n	n
CC1=C(C#N)c2nc(N)c(C#N)c(C)c2/C1=C\c1ccc(C)cc1	n	n	n	-6.42	n
O=C(COc1ccc(S(=O)(=O)N2CCCC2)cc1Cl)N1CCN(c2ccccc2)CC1	n	n	10	n	n
COc1cc2c(cc1OC)C(c1ccc(-c3ccc(Cl)cc3Cl)o1)=NCC2	n	n	n	n	n
O=C1OCCN/C1=C\C(=O)c1ccc(Cl)cc1	n	n	n	n	n
SMILES	TRPC4 act	TRPC6 act	TRPC4 potent	TRPC6 inhibitor	TRPC4 block
COc1ccccc1C(=O)Nc1cccc2c1CCCC2	n	n	n	n	n
O=c1c2sccc2n(Cc2cc(=O)n3ccccc3n2)c(=O)n1-c1ccccc1	n	n	n	n	n
COCCn1c(SCC(=O)N2CCc3ccccc3C2)nc2ccccc2c1=O	n	n	n	n	-5
Cc1ccc(C(=O)NCCCNCCCNC(=O)c2ccc(C)nc2)cn1	n	n	n	n	n
CCN1CCN(c2ccc(S(=O)(=O)N3CCOCC3)cc2NC(=O)/C=C/c2ccc([N+](=O)[O-])cc2)CC1	n	n	n	n	n
Cc1cccc(NC(=O)CCSc2nnc(Cc3ccccc3)o2)c1	n	n	n	n	n
COc1ccc(/C=C2\SC(=S)N(N3C(=O)CCC3=O)C2=O)cc1O	n	n	144	n	n
Cc1cc(C)nc(/N=C(\N)Nc2ccc(OCCC(C)C)cc2)n1	51	n	n	n	n
Fc1ccc(C(c2nnnn2Cc2cccs2)N2CCN(C3CCCCC3)CC2)cc1 (centres undefined)	138	n	n	n	n
COc1ccc(C(=O)N/C(=C\c2cn(S(=O)(=O)N(C)C)c3ccccc23)C(=O)NCCN2CCOCC2)cc1	n	n	n	n	n
Nc1nc(N2CCCCC2)nc(N2CCCCC2)n1	n	n	n	n	n
Cc1ccc(NC(=O)C(C)OC(=O)Cc2c[nH]c3ccccc23)cc1 (centres undefined)	n	n	n	n	-6
O=C(COc1ccccc1)NNC(=S)NC(=O)c1ccccc1	46	n	n	n	n
c1ccc(C2=Nc3cccnc3C(c3ccccc3)=NN2)cc1	n	n	n	n	n
COc1ccc(N2CCN(Cc3nc4ccccc4n3C)CC2)cc1	124	n	n	n	n
O=S(=O)(Nc1nc2ccccc2nc1Nc1ccc2c(c1)OCO2)c1ccc(F)cc1	n	n	n	n	n
COc1ccc([C@@H]2[C@@H](C(=O)C(C)(C)C)N3N=Cc4ccccc4[C@@H]3C23C(=O)OC(C)(C)OC3=O)cc1OC	n	n	n	n	n
CCN1CC2=C(OC(N)=C(C#N)C2c2ccccc2)/C(=C\c2ccccc2)C1 (centres undefined)	n	n	n	n	n
CN1CCc2c(sc(NC(=O)c3ccc(S(=O)(=O)N4CCCC4)cc3)c2C(N)=O)C1	n	n	n	-5.95	n
O=C(COCC(=O)Nc1cccc(C(F)(F)F)c1)Nc1cccc(C(F)(F)F)c1	n	n	n	n	n
N#Cc1ccc(C(=O)Nc2cc(S(=O)(=O)N3CCCC3)ccc2OCC(F)(F)F)cc1	n	n	n	n	n
Fc1ccccc1COc1ccc(Br)cc1CNCC1CCCO1 (centres undefined)	n	n	n	n	-6
O=C(NCCN1CCCC1)c1ccc2c(=O)n(CCc3ccccc3)c(=O)[nH]c2c1	n	n	12	n	n
CCc1nnc(NC(=O)CCC(=O)NC2CCCC2)s1	n	n	n	n	n
Clc1cccc(C[n+]2cc(-c3ccccc3)n3c2CCC3)c1	n	n	n	n	-6
SMILES	TRPC4 act	TRPC6 act	TRPC4 potent	TRPC6 inhibitor	TRPC4 block
Cc1cc(OCCN2CCCC2)ccc1[N+](=O)[O-]	n	n	30	n	n
CCNC(=O)C1(c2ccccc2)CCCC1	n	n	n	n	n
COc1ccc(-n2nc(C(=O)NCC(=O)NCCCN3CC(C)CC(C)C3)c3ccccc3c2=O)cc1Cl (centres undefined)	128	n	n	n	n
c1ccc2[nH]c(CCCCc3nc4ccccc4[nH]3)nc2c1	n	n	n	n	-6
COc1ccc(C(=O)Nc2cccc(N(C)S(C)(=O)=O)c2)cc1OC	n	n	n	n	n
Cc1ccc(-c2nnc3ccc(SCC(=O)Nc4cc(C)on4)nn23)cc1	n	n	n	n	n
